Converted amounts (≈) assume the structure as drawn.
How the values were obtained:
Enterococcus faecium [1] = assay: Antimicrobial activity against vancomycin-resistant Enterococcus faecium by broth microdilution/CLSI method; type: functional
Enterococcus faecium [2] = assay: Antimicrobial activity against Enterococcus faecium by broth microdilution/CLSI method; type: functional
[3] = Percentage unbound in mouse plasma; type: ADME, cell-free
[4] = Clearance in dog at 10 mg/kg, iv; type: ADME, organism-based, Canis lupus familiaris; parameters: dose 10 mg/kg, route intravenous; details: plasma
Moraxella catarrhalis = assay: Antimicrobial activity against Moraxella catarrhalis by broth microdilution/CLSI method; type: functional; details: Moraxella catarrhalis; read-out: MIC
[5] = AUC in methicillin-sensitive Staphylococcus aureus ARC516 infected in neutropenic CD1 mouse thigh model at 30 mg/kg, ip q24; type: ADME, organism-based; parameters: dose 30 mg/kg, route intraperitoneal; details: in vivo
Staphylococcus aureus [6] = assay: Ratio of MIC for 2 times drug resistance selected Staphylococcus aureus ARC516-2F to MIC for Staphylococcus aureus ARC516; type: functional
[7] = Clearance in Wistar rat at 10 mg/kg, iv; type: ADME, organism-based; parameters: dose 10 mg/kg, route intravenous; details: in vivo
Haemophilus influenzae [8] = assay: Antimicrobial activity against amoxicillin-resistant Haemophilus influenzae by broth microdilution/CLSI method; type: functional
[9] = Solubility of the compound; type: physicochemical
Staphylococcus aureus [10] = assay: Antimicrobial activity against 2 times drug resistance selected Staphylococcus aureus ARC2381-2F by broth microdilution/CLSI method; type: functional
Staphylococcus aureus [11] = assay: Antimicrobial activity against methicillin-resistant Staphylococcus aureus by broth microdilution/CLSI method; type: functional
Mus musculus = assay: fAUC in methicillin-sensitive Staphylococcus aureus ARC516 infected in neutropenic CD1 mouse thigh model at 30 mg/kg, ip q24; type: ADME, organism-based; parameters: dose 30 mg/kg, route intraperitoneal; details: in vivo
Staphylococcus aureus [12] = assay: Antimicrobial activity against 2 times drug resistance selected Staphylococcus aureus ARC2398-1F by broth microdilution/CLSI method; type: functional
Staphylococcus aureus [13] = assay: Antibacterial activity against methicillin-sensitive Staphylococcus aureus ARC516 infected in neutropenic CD1 mouse thigh model assessed as decrease in bacterial viable counts at 30 mg/kg, ip after 24 hrs; type: functional; details: route intraperitoneal
Streptococcus pyogenes = assay: Antimicrobial activity against Streptococcus pyogenes by broth microdilution/CLSI method; type: functional
Cytochrome P450 2D6 = Cytochrome P450 2D6 (Homo sapiens, UniProt P10635); assay: Inhibition of human CYP2D6 at 50 uM; type: ADME
Staphylococcus aureus [14] = assay: Ratio of MIC for 2 times drug resistance selected Staphylococcus aureus ARC2381-3F to MIC for Staphylococcus aureus ARC2381; type: functional
Staphylococcus aureus [15] = assay: Ratio of MIC for 2 times drug resistance selected Staphylococcus aureus ARC516-1F to MIC for Staphylococcus aureus ARC516; type: functional
Staphylococcus aureus [16] = assay: Antimicrobial activity against Staphylococcus aureus ARC2381 by broth microdilution/CLSI method; type: functional
Staphylococcus aureus [17] = assay: Antimicrobial activity against 2 times drug resistance selected Staphylococcus aureus ARC2398-2F by broth microdilution/CLSI method; type: functional
[18] = Dissociation constant, pKa of the compound; type: physicochemical
Staphylococcus aureus [19] = assay: Antimicrobial activity against Staphylococcus aureus ARC1692 by broth microdilution/CLSI method; type: functional
DNA gyrase subunit B = DNA gyrase subunit B (Staphylococcus aureus, UniProt P0A0K8); assay: Inhibition of ATPase activity of Staphylococcus aureus GyrB
Summary of the method: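 IC50 was determined against S. aureus GyrB in the routine screening assay. The enzyme concentration limits resolution below 10 nM.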

Staphylococcus aureus [20] = assay: Antimicrobial activity against 2 times drug resistance selected Staphylococcus aureus ARC516-2F by broth microdilution/CLSI method; type: functional
[21] = Percentage unbound in dog plasma; type: ADME, cell-free, Canis lupus familiaris
Enterococcus faecalis = assay: Antimicrobial activity against Enterococcus faecalis by broth microdilution/CLSI method; type: functional
Staphylococcus aureus [22] = assay: Ratio of MIC for 2 times drug resistance selected Staphylococcus aureus ARC2381-2F to MIC for Staphylococcus aureus ARC2381; type: functional
[23] = Selectivity ratio for human topoisomerase 2 alpha to bacterial type 2 topoisomerase
Staphylococcus aureus [24] = assay: Ratio of MIC for 2 times drug resistance selected Staphylococcus aureus ARC2398-2F to MIC for Staphylococcus aureus ARC2398; type: functional
[25] = Bioavailability in dog at 10 mg/kg, iv; type: ADME, organism-based, Canis lupus familiaris; details: plasma
Haemophilus influenzae [26] = assay: Antimicrobial activity against Haemophilus influenzae by broth microdilution/CLSI method; type: functional; details: Haemophilus influenzae; read-out: MIC
Staphylococcus aureus [27] = assay: Antimicrobial activity against Staphylococcus aureus ARC516 by broth microdilution/CLSI method; type: functional
[28] = Octanol-phosphate buffer distribution coefficient, log D of the compound at pH 7.4 by shake flask method; type: physicochemical
[29] = target: T1, ATP-binding cassette sub-family C member 2 (Homo sapiens, UniProt Q92887); assay: Inhibition of ATPase activity of human MRP2 assessed as inorganic phosphate
Staphylococcus aureus [30] = assay: Antibacterial activity against methicillin-sensitive Staphylococcus aureus ARC516 infected in ip dosed neutropenic CD1 mouse thigh model assessed as decrease in bacterial viable counts treated for q24; type: functional; details: ARC516, Thigh muscle
[31] = Bioavailability in Wistar rat at 10 mg/kg, […]; type: ADME, organism-based; details: in vivo
Streptococcus pneumoniae = assay: Antibacterial activity against Streptococcus pneumoniae by broth microdilution/CLSI method; type: functional; details: Streptococcus pneumoniae; read-out: MIC
Staphylococcus aureus [32] = assay: Antibacterial activity against methicillin-sensitive Staphylococcus aureus ARC516 infected in ip dosed neutropenic CD1 mouse thigh model assessed as decrease in bacterial viable counts after 24 hrs; type: functional, organism-based; details: Thigh muscle
Cytochrome P450 2C19 = Cytochrome P450 2C19 (Homo sapiens, UniProt P33261); assay: Inhibition of human CYP2C19 at 50 uM; type: ADME
Cytochrome P450 1A2 = target: T2, Cytochrome P450 1A2 (Homo sapiens, UniProt P05177); assay: Inhibition of human CYP1A2 at 50 uM; type: ADME
T2 sequence (P05177 whole entry): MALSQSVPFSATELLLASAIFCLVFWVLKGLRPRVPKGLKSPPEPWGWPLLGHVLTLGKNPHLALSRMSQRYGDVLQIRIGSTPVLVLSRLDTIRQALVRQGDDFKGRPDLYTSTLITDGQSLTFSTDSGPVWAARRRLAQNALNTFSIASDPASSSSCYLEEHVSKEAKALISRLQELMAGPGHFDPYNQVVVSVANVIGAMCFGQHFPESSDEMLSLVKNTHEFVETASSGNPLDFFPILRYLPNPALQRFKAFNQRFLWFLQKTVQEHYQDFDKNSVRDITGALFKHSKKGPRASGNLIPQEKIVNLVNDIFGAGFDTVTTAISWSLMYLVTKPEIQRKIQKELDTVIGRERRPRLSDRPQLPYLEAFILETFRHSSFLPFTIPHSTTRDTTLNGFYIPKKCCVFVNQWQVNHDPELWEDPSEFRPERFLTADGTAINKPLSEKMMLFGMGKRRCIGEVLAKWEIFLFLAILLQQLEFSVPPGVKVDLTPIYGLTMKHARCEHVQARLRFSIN

Staphylococcus aureus [33] = assay: Antimicrobial activity against 2 times drug resistance selected Staphylococcus aureus ARC1692-2F by broth microdilution/CLSI method; type: functional
[34] = target: T1, ATP-binding cassette sub-family C member 2; assay: Stimulation of ATPase activity of human MRP2 assessed as inorganic phosphate
[35] = target: ATP-binding cassette sub-family C member 2 (Rattus norvegicus, UniProt Q63120); assay: Inhibition of ATPase activity of rat Mrp2 assessed as inorganic phosphate
[36] = Clearance in CD1 mouse at 10 mg/kg, iv; type: ADME, organism-based; parameters: dose 10 mg/kg, route intravenous; details: in vivo

T1 sequence (Q92887 whole entry): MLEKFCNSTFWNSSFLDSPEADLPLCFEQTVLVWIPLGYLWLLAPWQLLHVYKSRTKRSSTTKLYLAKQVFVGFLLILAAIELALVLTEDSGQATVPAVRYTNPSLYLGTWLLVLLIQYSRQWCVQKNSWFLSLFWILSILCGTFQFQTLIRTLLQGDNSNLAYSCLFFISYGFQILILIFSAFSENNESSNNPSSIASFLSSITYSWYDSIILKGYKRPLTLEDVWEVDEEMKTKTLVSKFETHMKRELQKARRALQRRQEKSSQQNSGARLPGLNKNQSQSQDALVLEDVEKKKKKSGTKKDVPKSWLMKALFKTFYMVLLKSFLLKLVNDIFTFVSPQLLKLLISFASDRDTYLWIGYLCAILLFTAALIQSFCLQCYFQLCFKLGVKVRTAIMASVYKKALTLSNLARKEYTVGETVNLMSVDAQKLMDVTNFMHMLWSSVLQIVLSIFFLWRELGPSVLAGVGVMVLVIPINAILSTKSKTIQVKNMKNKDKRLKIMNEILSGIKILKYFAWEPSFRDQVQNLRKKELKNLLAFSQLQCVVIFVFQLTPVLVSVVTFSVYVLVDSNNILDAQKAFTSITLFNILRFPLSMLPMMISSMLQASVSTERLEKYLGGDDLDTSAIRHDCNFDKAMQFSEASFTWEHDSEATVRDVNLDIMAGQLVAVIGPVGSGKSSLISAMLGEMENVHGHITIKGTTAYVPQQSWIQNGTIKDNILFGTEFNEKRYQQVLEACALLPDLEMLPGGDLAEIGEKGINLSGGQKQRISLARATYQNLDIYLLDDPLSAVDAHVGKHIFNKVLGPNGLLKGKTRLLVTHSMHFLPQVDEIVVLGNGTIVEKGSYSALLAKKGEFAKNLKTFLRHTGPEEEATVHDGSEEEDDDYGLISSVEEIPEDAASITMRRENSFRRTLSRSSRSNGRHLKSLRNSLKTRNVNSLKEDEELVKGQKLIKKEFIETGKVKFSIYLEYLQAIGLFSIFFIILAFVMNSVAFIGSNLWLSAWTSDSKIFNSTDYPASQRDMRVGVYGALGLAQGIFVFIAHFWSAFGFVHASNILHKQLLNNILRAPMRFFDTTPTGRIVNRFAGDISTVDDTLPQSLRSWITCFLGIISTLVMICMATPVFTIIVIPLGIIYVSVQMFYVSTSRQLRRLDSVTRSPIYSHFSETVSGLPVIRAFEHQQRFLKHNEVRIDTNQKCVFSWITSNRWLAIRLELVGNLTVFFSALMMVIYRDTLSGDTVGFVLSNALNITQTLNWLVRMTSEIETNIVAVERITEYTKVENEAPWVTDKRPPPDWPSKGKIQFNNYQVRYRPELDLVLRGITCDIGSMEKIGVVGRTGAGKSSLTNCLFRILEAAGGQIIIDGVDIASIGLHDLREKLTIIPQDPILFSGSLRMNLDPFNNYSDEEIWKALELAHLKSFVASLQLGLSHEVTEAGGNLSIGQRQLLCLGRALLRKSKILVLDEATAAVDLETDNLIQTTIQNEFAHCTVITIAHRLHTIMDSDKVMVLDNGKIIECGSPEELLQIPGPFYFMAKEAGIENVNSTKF
Sequence of Cytochrome P450 2C19 (P33261 whole entry): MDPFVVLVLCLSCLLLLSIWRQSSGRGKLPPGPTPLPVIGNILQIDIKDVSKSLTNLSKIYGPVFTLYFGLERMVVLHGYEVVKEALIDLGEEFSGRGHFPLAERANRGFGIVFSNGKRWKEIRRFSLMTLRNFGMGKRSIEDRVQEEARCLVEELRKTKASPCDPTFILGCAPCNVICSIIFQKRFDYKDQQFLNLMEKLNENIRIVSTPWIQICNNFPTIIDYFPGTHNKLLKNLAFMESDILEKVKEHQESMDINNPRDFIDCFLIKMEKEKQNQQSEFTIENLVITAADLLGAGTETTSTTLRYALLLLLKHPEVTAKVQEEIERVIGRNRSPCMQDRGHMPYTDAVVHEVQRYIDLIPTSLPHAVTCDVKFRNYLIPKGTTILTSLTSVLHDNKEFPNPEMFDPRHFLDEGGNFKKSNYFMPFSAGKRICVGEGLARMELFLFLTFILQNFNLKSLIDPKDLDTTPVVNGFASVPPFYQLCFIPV
Sequence of DNA gyrase subunit B (P0A0K8 whole entry): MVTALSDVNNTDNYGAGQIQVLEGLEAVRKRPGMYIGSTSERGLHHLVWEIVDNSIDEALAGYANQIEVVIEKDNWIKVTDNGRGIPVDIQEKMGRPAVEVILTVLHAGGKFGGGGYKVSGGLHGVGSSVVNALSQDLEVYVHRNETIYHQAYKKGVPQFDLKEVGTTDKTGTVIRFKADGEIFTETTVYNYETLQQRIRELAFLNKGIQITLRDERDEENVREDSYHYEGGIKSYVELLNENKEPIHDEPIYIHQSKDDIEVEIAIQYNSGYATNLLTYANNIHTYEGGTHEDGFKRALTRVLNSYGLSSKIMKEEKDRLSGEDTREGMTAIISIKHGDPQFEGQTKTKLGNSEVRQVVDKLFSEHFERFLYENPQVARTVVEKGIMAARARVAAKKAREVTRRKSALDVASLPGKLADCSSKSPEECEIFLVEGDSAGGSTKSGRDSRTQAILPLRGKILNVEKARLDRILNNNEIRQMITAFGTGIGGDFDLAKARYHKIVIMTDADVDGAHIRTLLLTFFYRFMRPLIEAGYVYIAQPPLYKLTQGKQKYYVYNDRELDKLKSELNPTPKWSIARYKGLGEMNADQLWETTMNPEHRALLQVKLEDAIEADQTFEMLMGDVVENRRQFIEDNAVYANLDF
Sequence of Cytochrome P450 2D6 (P10635 whole entry): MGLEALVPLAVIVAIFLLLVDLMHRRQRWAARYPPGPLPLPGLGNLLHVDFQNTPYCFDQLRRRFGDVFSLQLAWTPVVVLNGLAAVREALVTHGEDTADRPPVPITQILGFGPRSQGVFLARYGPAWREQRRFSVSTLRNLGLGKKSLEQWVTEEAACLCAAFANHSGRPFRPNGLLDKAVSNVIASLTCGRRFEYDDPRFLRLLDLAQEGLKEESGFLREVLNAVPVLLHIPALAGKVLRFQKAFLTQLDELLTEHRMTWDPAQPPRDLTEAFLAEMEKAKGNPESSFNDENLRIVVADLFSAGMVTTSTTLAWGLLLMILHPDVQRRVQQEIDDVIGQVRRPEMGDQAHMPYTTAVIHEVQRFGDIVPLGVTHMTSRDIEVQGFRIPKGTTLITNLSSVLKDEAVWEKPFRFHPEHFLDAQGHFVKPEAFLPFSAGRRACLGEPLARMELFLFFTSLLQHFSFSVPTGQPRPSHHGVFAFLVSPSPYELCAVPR
Sequence of ATP-binding cassette sub-family C member 2 (Rattus norvegicus, UniProt Q63120) (Q63120 whole entry): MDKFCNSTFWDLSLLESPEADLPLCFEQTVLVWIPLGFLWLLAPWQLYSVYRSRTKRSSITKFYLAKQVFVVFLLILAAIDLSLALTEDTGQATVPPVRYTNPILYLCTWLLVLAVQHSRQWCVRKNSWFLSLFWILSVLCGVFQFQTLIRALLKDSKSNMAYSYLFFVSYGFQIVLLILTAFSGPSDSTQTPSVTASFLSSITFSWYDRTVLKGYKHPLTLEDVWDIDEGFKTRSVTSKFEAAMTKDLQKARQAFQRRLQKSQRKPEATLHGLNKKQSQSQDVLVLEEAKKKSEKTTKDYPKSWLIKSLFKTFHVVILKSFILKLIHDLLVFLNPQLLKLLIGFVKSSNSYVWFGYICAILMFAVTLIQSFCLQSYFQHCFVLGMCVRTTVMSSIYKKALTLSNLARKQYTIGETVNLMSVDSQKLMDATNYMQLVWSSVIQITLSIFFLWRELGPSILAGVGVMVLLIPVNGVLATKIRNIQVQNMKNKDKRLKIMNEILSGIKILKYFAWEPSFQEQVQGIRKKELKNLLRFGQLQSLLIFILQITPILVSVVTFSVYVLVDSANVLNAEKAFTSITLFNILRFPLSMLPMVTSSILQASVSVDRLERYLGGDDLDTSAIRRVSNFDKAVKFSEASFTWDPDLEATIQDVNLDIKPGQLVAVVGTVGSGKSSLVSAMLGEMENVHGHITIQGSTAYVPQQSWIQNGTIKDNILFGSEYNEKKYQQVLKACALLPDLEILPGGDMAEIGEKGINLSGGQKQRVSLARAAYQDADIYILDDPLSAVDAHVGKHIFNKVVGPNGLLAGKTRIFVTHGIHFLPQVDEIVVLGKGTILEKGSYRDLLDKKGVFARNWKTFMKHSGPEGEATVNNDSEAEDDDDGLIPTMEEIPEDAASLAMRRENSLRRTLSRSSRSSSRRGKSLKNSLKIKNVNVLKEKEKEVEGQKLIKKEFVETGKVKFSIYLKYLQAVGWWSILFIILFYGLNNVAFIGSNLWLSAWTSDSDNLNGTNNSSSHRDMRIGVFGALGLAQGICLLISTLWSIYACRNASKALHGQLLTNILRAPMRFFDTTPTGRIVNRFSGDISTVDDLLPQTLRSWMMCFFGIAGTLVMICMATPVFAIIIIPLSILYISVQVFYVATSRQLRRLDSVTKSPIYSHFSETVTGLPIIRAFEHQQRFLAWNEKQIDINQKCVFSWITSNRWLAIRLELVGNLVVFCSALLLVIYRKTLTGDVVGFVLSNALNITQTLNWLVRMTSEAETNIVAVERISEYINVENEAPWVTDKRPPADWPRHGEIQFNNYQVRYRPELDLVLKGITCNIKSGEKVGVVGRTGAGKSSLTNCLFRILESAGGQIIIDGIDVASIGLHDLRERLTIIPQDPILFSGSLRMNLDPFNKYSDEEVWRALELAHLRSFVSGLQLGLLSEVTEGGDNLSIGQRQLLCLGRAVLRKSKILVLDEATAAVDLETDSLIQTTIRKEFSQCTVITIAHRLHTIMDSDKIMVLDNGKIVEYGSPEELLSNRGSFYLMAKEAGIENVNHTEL

COC[C@H](C)NC(=O)c1nc(N2CC[C@@H](NC(=O)c3[nH]c(C)c(Cl)c3Cl)[C@@H](OC)C2)sc1C(=O)O [AZD-5099]
MIC90 (Enterococcus faecium [1]): 0.06 µg/mL (≈ 0.109 µM) | MIC90 (Enterococcus faecium [2]): 0.06 µg/mL (≈ 0.109 µM) | fraction unbound [3]: 0.047 | clearance [4]: 0.64 mL/min/kg | MIC (Moraxella catarrhalis): < 0.008 µg/mL | AUC [5]: 116 µg·h/mL | Ratio (Staphylococcus aureus [6]): 16 | clearance [7]: 4 mL/min/kg | MIC90 (Haemophilus influenzae [8]): 0.25 µg/mL (≈ 0.456 µM) | solubility [9]: 960 µM (≈ 527 µg/mL) | MIC (Staphylococcus aureus [10]): 0.13 µg/mL (≈ 0.237 µM) | MIC90 (Staphylococcus aureus [11]): 0.06 µg/mL (≈ 0.109 µM) | fAUC (Mus musculus): 5.45 µg·h/mL | MIC (Staphylococcus aureus [12]): 0.5 µg/mL (≈ 0.912 µM) | fold change (FC) (Staphylococcus aureus [13]): 2 | MIC (Streptococcus pyogenes): 0.014 µg/mL (≈ 0.0255 µM) | inhibition (INH) (Cytochrome P450 2D6): Not Active | Ratio (Staphylococcus aureus [14]): 8 | Ratio (Staphylococcus aureus [15]): 16 | MIC (Staphylococcus aureus [16]): 0.016 µg/mL (≈ 0.0292 µM) | MIC (Staphylococcus aureus [17]): 0.5 µg/mL (≈ 0.912 µM) | pKa [18]: 4.2 | MIC (Staphylococcus aureus [19]): 0.06 µg/mL (≈ 0.109 µM) | IC50 (DNA gyrase subunit B): < 0.01 µM | MIC (Staphylococcus aureus [20]): 0.25 µg/mL (≈ 0.456 µM) | fraction unbound [21]: 0.062 | MIC90 (Enterococcus faecalis): 0.015 µg/mL (≈ 0.0273 µM) | Ratio (Staphylococcus aureus [22]): 8 | Selectivity ratio [23]: 10000 | Ratio (Staphylococcus aureus [24]): 16 | bioavailability [25]: 96% | MIC (Haemophilus influenzae [26]): 0.13 µg/mL (≈ 0.237 µM) | MIC (Staphylococcus aureus [27]): 0.016 µg/mL (≈ 0.0292 µM) | logD [28]: 1.4 | IC50 [29]: 59 µM | MIC (Staphylococcus aureus [30]): 0.03 µg/mL (≈ 0.0547 µM) | bioavailability [31]: 81% | MIC (Streptococcus pneumoniae): 0.016 µg/mL (≈ 0.0292 µM) | inhibition (Staphylococcus aureus [32]): Dose-dependent effect | inhibition (INH) (Cytochrome P450 2C19): Not Active | inhibition (INH) (Cytochrome P450 1A2): Not Active | MIC (Staphylococcus aureus [33]): 0.5 µg/mL (≈ 0.912 µM) | EC50 [34]: > 200 µM | IC50 [35]: 200 µM | clearance [36]: 10 mL/min/kg

Source: ChEMBL document CHEMBL3352173, “Optimization of pyrrolamide topoisomerase II inhibitors toward identification of an antibacterial clinical candidate (AZD5099)” (J Med Chem, 2014)
